Experimental data as given in ChEMBL document CHEMBL3351667, “A chemical tuned strategy to develop novel irreversible EGFR-TK inhibitors with improved safety and pharmacokinetic profiles” (J Med Chem, 2014).

Key:
[1] = target: Platelet-derived growth factor receptor alpha (Homo sapiens, UniProt P16234); test: Inhibition of wild type PDGFRalpha (unknown origin) incubated for 5 mins by HTRF assay
[2] = target: Tyrosine-protein kinase SYK (Homo sapiens, UniProt P43405); test: Inhibition of wild type SYK (unknown origin) incubated for 5 mins by HTRF assay
[3] = target: Fibroblast growth factor receptor 2 (Homo sapiens, UniProt P21802); test: Inhibition of wild type FGFR2 (unknown origin) incubated for 5 mins by HTRF assay
[4] = target: Epidermal growth factor receptor (Homo sapiens, UniProt P00533);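 further: inhibition of wild-type EGFR read out by HTRF, with a 5 min incubation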
Mus musculus [5] = test: Apparent volume of distribution in BALB/c mouse at 10 mg/kg, po after 24 hrs by LC/MS/MS method; format: ADME, organism-based; set-up: dose 10 mg/kg, route oral; conditions: in vivo
[6] = target: Platelet-derived growth factor receptor beta (Homo sapiens, UniProt P09619); test: Inhibition of wild type PDGFRbeta (unknown origin) incubated for 5 mins by HTRF assay
[7] = (§1) Apparent clearance in BALB/c mouse at 10 mg/kg, po after 24 hrs by LC/MS/MS method; format: ADME, organism-based; set-up: dose 10 mg/kg, route oral; conditions: BALB/c, in vivo, read-out: CL(app)
Cytochrome P450 1A2 = target: T1, Cytochrome P450 1A2 (Homo sapiens, UniProt P05177); test: Inhibition of CYP1A2 in human hepatic microsomes after 20 mins by LC/MS/MS method; format: ADME, Liver
T1 sequence (P05177 whole entry): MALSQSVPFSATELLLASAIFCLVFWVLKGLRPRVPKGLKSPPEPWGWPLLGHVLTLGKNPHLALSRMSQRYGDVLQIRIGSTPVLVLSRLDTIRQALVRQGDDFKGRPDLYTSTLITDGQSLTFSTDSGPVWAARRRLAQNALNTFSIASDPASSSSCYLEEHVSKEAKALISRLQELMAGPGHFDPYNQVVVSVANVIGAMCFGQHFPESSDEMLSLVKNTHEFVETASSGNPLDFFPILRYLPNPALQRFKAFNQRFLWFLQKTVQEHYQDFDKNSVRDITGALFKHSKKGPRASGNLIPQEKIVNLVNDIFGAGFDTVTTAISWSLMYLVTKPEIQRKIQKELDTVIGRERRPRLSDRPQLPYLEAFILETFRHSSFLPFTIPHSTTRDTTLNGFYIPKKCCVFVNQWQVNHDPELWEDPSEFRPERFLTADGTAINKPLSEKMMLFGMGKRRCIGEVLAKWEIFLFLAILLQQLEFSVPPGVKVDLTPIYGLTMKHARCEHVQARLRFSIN

Cytochrome P450 2C9 = Cytochrome P450 2C9 (Homo sapiens, UniProt P11712); test: Inhibition of CYP2C9 in human hepatic microsomes after 20 mins by LC/MS/MS method; format: ADME, Liver
[8] = Intrinsic clearance in mouse liver microsomes assessed per mg protein at 1 uM in presence of NADPH after 0.5 to 30 mins by LC/MS/MS method; format: ADME; conditions: read-out: CLH
[9] = target: RAC-beta serine/threonine-protein kinase (Homo sapiens, UniProt P31751); test: Inhibition of wild type AKT2 (unknown origin) incubated for 5 mins by HTRF assay
[10] = (§2) AUC (0 to infinity) in BALB/c mouse at 10 mg/kg, po after 24 hrs by LC/MS/MS method; format: ADME, organism-based, Plasma; set-up: dose 10 mg/kg, route oral, time infinity; conditions: BALB/c, plasma
[11] = Oral bioavailability in BALB/c mouse at 10 mg/kg after 24 hrs by LC/MS/MS method; format: ADME, organism-based; conditions: in vivo
Cytochrome P450 2D6 = Cytochrome P450 2D6 (Homo sapiens, UniProt P10635); test: Inhibition of CYP2D6 in human hepatic microsomes after 20 mins by LC/MS/MS method; format: ADME, Liver
hERG (KCNH2) [12] = target: T2, hERG (KCNH2) (Homo sapiens, UniProt Q12809); test: Inhibition of human ERG assessed as reduction in channel currents at 1 uM
Cytochrome P450 3A4 = Cytochrome P450 3A4 (Homo sapiens, UniProt P08684); test: Inhibition of CYP3A4 in human hepatic microsomes after 20 mins by LC/MS/MS method; format: ADME, Liver
[13] = Intrinsic clearance in dog liver microsomes assessed per mg protein at 1 uM in presence of NADPH after 0.5 to 30 mins by LC/MS/MS method; format: ADME, Canis lupus familiaris; conditions: read-out: CLH
[14] = target: Hepatocyte growth factor receptor (Homo sapiens, UniProt P08581); test: Inhibition of wild type c-Met (unknown origin) incubated for 5 mins by HTRF assay
[15] = Cmax in BALB/c mouse at 10 mg/kg, po after 24 hrs by LC/MS/MS method; format: ADME, organism-based; set-up: dose 10 mg/kg, route oral; conditions: in vivo
[16] = target: Epidermal growth factor receptor (Homo sapiens, UniProt P00533, T790M); format: protein assay
Cytochrome P450 2C19 = Cytochrome P450 2C19 (Homo sapiens, UniProt P33261); test: Inhibition of CYP2C19 in human hepatic microsomes after 20 mins by LC/MS/MS method; format: ADME, Liver
[17] = target: Proto-oncogene tyrosine-protein kinase Src (Homo sapiens, UniProt P12931); test: Inhibition of wild type SRC (unknown origin) incubated for 5 mins by HTRF assay
[18] = Intrinsic clearance in rat liver microsomes assessed per mg protein at 1 uM in presence of NADPH after 0.5 to 30 mins by LC/MS/MS method; format: ADME; conditions: read-out: CLH
[19] = Intrinsic clearance in human liver microsomes assessed per mg protein at 1 uM in presence of NADPH after 0.5 to 30 mins by LC/MS/MS method; format: ADME; conditions: read-out: CLH
[20] = target: Receptor-type tyrosine-protein kinase FLT3 (Homo sapiens, UniProt P36888); test: Inhibition of wild type FLT3 (unknown origin) incubated for 5 mins by HTRF assay
[21] = target: RAC-alpha serine/threonine-protein kinase (Homo sapiens, UniProt P31749); test: Inhibition of wild type AKT1 (unknown origin) incubated for 5 mins by HTRF assay
[22] = target: Tyrosine-protein kinase ABL1 (Homo sapiens, UniProt P00519); test: Inhibition of wild type ABL (unknown origin) incubated for 5 mins by HTRF assay
[23] = target: ALK tyrosine kinase receptor (Homo sapiens, UniProt Q9UM73); test: Inhibition of wild type ALK (unknown origin) incubated for 5 mins by HTRF assay
[24] = Intrinsic clearance in monkey liver microsomes assessed per mg protein at 1 uM in presence of NADPH after 0.5 to 30 mins by LC/MS/MS method; format: ADME, Macaca mulatta; conditions: rhesus monkey, read-out: CLH
hERG (KCNH2) [25] = target: T2, hERG (KCNH2); test: Inhibition of human ERG assessed as reduction in channel currents at 10 uM
[26] = target: Tyrosine-protein kinase JAK2 (Homo sapiens, UniProt O60674); test: Inhibition of wild type JAK2 (unknown origin) incubated for 5 mins by HTRF assay
A-431 = test: cells; format: functional, cell-based; conditions: Homo sapiens, A-431, 48 h
[27] = Apparent clearance in BALB/c mouse at 5 mg/kg, po after 24 hrs by LC/MS/MS method; format: ADME, organism-based; set-up: dose 5 mg/kg, route oral; conditions: BALB/c, in vivo, read-out: CL(app)
[28] = Cmax in BALB/c mouse at 5 mg/kg, po after 24 hrs by LC/MS/MS method; format: ADME, organism-based; set-up: dose 5 mg/kg, route oral; conditions: in vivo
[29] = AUC (0 to infinity) in BALB/c mouse at 5 mg/kg, po after 24 hrs by LC/MS/MS method; format: ADME, organism-based, Plasma; set-up: time infinity, dose 5 mg/kg, route oral; conditions: BALB/c, plasma
NCI-H1975 = test: Antitumor activity against human NCI-H1975 cells xenografted in nude mouse assessed as reduction in tumor growth at 30 mg/kg/day, ig relative to untreated control; format: functional; conditions: route intragastric
[30] = Ratio of drug level in brain to plasma in BALB/c mouse at 30 mg/kg, po after 6 hrs by LC/MS/MS method; format: ADME, organism-based; set-up: dose 30 mg/kg, route oral; conditions: read-out: BPR
Procedure, shortened: (§3)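 BALB/c mice received a single oral dose of 30 mg/kg. Drug concentrations in lung, brain and plasma were measured at multiple time points over 6 h. Mean tissue levels are expressed as a lung/plasma/brain ratio, with plasma set to 1.0.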

[31] = Ratio of drug level in lung to plasma in BALB/c mouse at 30 mg/kg, po after 6 hrs by LC/MS/MS method; format: ADME, organism-based; set-up: dose 30 mg/kg, route oral; procedure, shortened: as §3
Mus musculus [32] = test: Apparent volume of distribution in BALB/c mouse at 5 mg/kg, po after 24 hrs by LC/MS/MS method; format: ADME, organism-based; set-up: dose 5 mg/kg, route oral; conditions: in vivo
[33] = Oral bioavailability in BALB/c mouse at 5 mg/kg after 24 hrs by LC/MS/MS method; format: ADME, organism-based; conditions: in vivo
Mus musculus [34] = test: as §1; format: ADME, organism-based; set-up: dose 10 mg/kg, route oral; conditions: in vivo, 24 h
SW-620 = test: Growth inhibition of human SW620 cells at 5 uM; format: functional; conditions: read-out: GI
Mus musculus [35] = test: as §2; format: ADME, organism-based, Plasma; set-up: dose 10 mg/kg, route oral, time infinity; conditions: in vivo, 24 h

T2 sequence (Q12809 whole entry): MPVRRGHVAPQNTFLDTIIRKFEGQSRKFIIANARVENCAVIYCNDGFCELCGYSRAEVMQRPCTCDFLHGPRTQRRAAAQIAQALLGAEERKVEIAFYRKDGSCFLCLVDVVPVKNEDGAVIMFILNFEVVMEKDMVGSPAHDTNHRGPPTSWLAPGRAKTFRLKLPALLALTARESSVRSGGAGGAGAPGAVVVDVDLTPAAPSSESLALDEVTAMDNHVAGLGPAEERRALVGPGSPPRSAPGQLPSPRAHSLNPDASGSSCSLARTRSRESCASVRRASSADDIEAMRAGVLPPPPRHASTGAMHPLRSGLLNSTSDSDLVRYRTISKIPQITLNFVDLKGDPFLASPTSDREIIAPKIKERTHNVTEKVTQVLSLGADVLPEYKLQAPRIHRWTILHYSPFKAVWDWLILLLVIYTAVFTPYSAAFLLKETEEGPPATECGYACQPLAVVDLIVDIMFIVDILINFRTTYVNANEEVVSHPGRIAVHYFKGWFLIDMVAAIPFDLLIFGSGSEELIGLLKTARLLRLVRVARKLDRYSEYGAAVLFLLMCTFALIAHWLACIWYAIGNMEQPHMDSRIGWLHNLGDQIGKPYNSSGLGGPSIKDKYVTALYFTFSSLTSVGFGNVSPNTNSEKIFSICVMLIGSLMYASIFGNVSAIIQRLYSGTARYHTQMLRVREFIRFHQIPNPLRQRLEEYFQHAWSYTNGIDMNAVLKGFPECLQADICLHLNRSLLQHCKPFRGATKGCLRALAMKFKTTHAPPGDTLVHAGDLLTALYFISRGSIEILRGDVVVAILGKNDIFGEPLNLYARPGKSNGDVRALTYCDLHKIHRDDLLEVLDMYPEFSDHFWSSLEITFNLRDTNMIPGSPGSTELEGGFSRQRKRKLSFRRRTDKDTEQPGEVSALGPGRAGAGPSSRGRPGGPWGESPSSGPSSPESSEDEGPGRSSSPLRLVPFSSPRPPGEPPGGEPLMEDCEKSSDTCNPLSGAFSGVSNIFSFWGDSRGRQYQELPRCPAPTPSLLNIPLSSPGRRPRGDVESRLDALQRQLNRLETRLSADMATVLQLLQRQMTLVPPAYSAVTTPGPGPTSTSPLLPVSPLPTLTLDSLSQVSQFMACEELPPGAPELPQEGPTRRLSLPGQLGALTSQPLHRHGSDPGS
Cytochrome P450 2C9, sequence (P11712 whole entry): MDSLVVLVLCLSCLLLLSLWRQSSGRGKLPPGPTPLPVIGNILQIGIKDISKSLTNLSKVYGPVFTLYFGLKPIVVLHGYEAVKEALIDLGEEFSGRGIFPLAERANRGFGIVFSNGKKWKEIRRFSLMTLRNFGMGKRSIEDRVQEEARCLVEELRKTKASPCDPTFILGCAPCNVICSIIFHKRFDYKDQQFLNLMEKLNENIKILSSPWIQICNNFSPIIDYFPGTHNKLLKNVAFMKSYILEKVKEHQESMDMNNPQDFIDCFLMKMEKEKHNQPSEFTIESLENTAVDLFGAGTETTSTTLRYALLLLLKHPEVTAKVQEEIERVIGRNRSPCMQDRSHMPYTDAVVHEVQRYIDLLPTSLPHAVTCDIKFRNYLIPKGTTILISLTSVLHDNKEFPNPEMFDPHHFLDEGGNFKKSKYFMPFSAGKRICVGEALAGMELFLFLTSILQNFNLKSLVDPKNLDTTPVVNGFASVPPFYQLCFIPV
Cytochrome P450 3A4, sequence (P08684 whole entry): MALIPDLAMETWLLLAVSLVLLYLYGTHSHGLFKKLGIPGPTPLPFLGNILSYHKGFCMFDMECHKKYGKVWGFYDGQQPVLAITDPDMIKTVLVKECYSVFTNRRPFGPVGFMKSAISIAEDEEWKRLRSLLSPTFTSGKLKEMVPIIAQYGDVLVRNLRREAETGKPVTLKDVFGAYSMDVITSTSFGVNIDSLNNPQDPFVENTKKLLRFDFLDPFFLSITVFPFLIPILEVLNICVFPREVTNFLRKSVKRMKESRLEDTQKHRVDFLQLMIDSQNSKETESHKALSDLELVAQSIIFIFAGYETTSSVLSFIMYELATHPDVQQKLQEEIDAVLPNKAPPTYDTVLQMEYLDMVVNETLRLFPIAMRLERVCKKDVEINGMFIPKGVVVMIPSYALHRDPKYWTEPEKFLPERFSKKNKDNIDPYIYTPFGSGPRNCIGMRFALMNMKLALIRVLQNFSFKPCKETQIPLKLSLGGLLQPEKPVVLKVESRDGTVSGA
Cytochrome P450 2D6, sequence (P10635 whole entry): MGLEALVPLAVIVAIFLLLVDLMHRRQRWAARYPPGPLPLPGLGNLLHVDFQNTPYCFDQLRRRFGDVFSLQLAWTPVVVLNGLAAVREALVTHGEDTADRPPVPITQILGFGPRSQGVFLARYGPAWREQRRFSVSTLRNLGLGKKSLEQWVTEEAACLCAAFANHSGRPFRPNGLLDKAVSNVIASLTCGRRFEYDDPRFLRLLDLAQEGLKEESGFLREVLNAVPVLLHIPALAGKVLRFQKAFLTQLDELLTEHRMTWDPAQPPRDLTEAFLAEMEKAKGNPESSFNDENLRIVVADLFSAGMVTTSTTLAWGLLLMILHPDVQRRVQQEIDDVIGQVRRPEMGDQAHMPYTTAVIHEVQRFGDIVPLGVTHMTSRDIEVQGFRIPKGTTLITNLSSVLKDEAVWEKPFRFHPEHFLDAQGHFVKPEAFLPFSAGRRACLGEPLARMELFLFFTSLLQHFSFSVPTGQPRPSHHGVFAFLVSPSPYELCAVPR
Cytochrome P450 2C19, sequence (P33261 whole entry): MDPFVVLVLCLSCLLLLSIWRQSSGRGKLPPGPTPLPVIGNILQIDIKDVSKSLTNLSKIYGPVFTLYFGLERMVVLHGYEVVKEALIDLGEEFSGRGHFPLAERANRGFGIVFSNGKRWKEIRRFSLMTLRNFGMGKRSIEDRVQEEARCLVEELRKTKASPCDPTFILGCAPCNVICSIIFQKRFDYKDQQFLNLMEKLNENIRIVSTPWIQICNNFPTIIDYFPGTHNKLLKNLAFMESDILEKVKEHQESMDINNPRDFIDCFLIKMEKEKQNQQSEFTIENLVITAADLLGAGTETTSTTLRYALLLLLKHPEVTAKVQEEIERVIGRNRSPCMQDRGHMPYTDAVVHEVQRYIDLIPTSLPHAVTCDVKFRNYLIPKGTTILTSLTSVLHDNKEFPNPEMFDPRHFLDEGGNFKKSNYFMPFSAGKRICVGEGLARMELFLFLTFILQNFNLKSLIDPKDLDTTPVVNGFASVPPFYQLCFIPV
Proto-oncogene tyrosine-protein kinase Src, sequence (P12931 2-536 limits assumed): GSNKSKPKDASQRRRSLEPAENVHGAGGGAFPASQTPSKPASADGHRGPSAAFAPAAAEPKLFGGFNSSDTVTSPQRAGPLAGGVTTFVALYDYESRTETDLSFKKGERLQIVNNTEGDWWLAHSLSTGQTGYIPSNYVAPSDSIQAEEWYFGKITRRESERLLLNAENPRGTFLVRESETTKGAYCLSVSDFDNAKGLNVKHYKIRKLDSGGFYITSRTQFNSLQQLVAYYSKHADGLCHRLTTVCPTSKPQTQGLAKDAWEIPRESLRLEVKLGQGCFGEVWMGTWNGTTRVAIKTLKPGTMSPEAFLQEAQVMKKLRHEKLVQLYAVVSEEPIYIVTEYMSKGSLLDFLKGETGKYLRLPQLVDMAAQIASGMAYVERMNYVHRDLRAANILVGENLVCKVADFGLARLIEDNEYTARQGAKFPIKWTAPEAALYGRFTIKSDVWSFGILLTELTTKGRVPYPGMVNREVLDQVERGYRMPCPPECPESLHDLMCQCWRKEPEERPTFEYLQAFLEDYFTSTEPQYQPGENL
Tyrosine-protein kinase JAK2, sequence (O60674 whole entry): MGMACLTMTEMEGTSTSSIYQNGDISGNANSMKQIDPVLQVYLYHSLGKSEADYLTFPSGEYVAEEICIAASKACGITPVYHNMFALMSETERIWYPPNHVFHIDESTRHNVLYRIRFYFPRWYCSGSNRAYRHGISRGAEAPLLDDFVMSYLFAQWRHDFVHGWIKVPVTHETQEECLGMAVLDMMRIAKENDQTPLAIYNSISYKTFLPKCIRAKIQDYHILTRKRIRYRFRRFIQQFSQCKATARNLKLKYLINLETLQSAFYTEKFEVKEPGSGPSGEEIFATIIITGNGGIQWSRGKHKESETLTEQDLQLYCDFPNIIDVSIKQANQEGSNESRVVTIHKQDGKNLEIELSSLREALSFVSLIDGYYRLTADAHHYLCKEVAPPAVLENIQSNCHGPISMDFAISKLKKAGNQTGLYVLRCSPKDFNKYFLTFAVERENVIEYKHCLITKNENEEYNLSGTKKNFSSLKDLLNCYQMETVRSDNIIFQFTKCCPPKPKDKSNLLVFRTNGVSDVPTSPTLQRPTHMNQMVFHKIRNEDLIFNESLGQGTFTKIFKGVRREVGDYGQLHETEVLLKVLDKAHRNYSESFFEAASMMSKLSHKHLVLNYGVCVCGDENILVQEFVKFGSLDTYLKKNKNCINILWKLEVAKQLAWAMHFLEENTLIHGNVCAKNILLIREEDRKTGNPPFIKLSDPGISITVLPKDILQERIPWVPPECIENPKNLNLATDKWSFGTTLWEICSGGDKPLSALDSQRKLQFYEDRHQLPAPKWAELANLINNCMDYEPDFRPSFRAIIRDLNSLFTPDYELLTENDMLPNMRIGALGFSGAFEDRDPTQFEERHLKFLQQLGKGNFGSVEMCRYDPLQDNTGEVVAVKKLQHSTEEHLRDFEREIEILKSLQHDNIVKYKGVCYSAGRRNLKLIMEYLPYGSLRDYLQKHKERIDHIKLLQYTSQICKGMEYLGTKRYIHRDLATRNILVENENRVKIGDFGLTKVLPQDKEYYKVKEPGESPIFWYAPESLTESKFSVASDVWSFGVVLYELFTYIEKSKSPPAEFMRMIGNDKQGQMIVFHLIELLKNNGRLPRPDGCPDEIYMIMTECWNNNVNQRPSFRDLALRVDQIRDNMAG

| Vz (Mus musculus [5]) [L/kg] | IC50 (Cytochrome P450 1A2) [µM] | IC50 (Cytochrome P450 2C9) [µM] | microsomal CLint at 1 µM [8] [µL/min/mg] | bioavailability [11] [%] | IC50 (Cytochrome P450 2D6) [µM] | IC50 (Cytochrome P450 3A4) [µM] | microsomal CLint at 1 µM [13] [µL/min/mg] | Cmax [15] [nM] | IC50 (Cytochrome P450 2C19) [µM] | microsomal CLint at 1 µM [18] [µL/min/mg] | microsomal CLint at 1 µM [19] [µL/min/mg] | microsomal CLint at 1 µM [24] [µL/min/mg] | Compound | inhibition at 1 µM (hERG (KCNH2) [12]) [%] | inhibition at 10 µM (hERG (KCNH2) [25]) [%] | T/C (NCI-H1975) [%] | also measured |
| --- | --- | --- | --- | --- | --- | --- | --- | --- | --- | --- | --- | --- | --- | --- | --- | --- | --- |
| 14 | > 10 | > 10 | 45 | 98.5 | > 10 | > 10 | 194 | 790 | > 10 | 18 | 14 | 128 | COc1cc2ncnc(Nc3ccc(F)c(Cl)c3)c2cc1NC(=O)/C(F)=C/CN(C)C | 2.55 | 18.4 | – | IC50 [1]: 3.6 µM; IC50 [2]: > 10 µM; IC50 [3]: > 10 µM; IC50 [4]: 0.0002 µM; IC50 [6]: 2.1 µM; CL/F [7]: 50 mL/min/kg; IC50 [9]: > 10 µM; AUC(0-inf) [10]: 7.67 µM·h; IC50 [14]: > 10 µM; IC50 [16]: 0.00667 µM; IC50 [17]: 1.73 µM; IC50 [20]: 6.81 µM; IC50 [21]: > 10 µM; IC50 [22]: 2.26 µM; IC50 [23]: > 10 µM; IC50 [26]: > 10 µM |
| – | > 10 | > 10 | 31 | – | > 10 | > 10 | 34 | – | > 10 | 11 | 37 | 102 | COc1cc2ncnc(Nc3ccc(F)c(Cl)c3)c2cc1NC(=O)/C(F)=C/CN1CCCCC1 | 0.71 | 11.8 | 67.4 | IC50 (A-431): 0.46 µM; CL/F [27]: 40 mL/min/kg; Cmax [28]: 830 nM; AUC(0-inf) [29]: 5.1 µM·h; Kp at 6 h [30]: 2.31; Kp at 6 h [31]: 20; Vz (Mus musculus [32]): 7.14 L/kg; bioavailability [33]: 105% |
| 36.2 | – | – | 6 | 37.4 | – | – | 9 | 130 | – | 12 | 8 | 24 | CN(C)C/C=C/C(=O)Nc1cc2c(Nc3ccc(F)c(Cl)c3)ncnc2cc1O[C@H]1CCOC1 [AFATINIB] | – | – | 30.3 | CL(app) (Mus musculus [34]): 270 mL/min/kg; inhibition of growth at 5 µM (SW-620): 78%; AUC (Mus musculus [35]): 29.4 µM·min |
